Assay results published in ChEMBL document CHEMBL5058577, “EUbOPEN Chemogenomics Library 2 (Multiplex)” (2022).

Tested on: Fibroblast
Test: Multiplex assay against human fibroblast
Assay type: toxicity, cell-based
Summary of the method: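 At seeding, live cells were stained with Hoechst33342, BioTracker Green Microtubule Cytoskeleton Dye, MitoTracker Red and Annexin V Alexa Fluor 680. After compound addition they were imaged on a CQ1 microscope at 37°C and 5% CO2, and CellPathfinder machine-learning gating sorted them into Hoechst high-intensity objects or normal cells, with normal cells further split into healthy, pyknosed or fragmented nuclei and pyknosed cells into mitotic or apoptotic. Tubulin, mitochondrial-mass and membrane-permeability phenotypes are given as per cents of cells with healthy nuclei.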

[1] = 12 h, 1 µM, compound concentration 1 uM, replicate 1
[2] = 12 h, 1 µM, compound concentration 1 uM, replicate 2
[3] = 12 h, 10 µM, compound concentration 10 uM, replicate 1
[4] = 12 h, 10 µM, compound concentration 10 uM, replicate 2
[5] = 24 h, 1 µM, compound concentration 1 uM, replicate 1
[6] = 24 h, 1 µM, compound concentration 1 uM, replicate 2
[7] = 24 h, 10 µM, compound concentration 10 uM, replicate 1
[8] = 24 h, 10 µM, compound concentration 10 uM, replicate 2
[9] = 48 h, 1 µM, compound concentration 1 uM, replicate 1
[10] = 48 h, 1 µM, compound concentration 1 uM, replicate 2
[11] = 48 h, 10 µM, compound concentration 10 uM, replicate 1
[12] = 48 h, 10 µM, compound concentration 10 uM, replicate 2

Structure (SMILES): Cc1cc(-c2ccc3c(c2)CC[C@H]3N2CC3(CCN(C(=O)Cc4cn5cc(C)sc5n4)CC3)C2)ncn1 [PF-5190457]
- Population Apoptotic (%) [1]: 29%
- Population Fragmented Nuclei (%) [1]: 16%
- Population Healthy Nuclei (%) [1]: 71%
- Population Hoechst High Intensity Objects (%) [1]: 4%
- Population Membrane Permeable-Phenotype (%) [1]: 1%
- Population Mitochondria Different-Phenotype (%) [1]: 5%
- Population Mitotic Cells (%) [1]: 70%
- Population Normal (%) [1]: 96%
- Population Pyknosed Nuclei (%) [1]: 11%
- Population Tubulin-Different-Phenotype (%) [1]: 24%
- Total Cell Count [1]: 150
- Population Apoptotic (%) [2]: 30%
- Population Fragmented Nuclei (%) [2]: 18%
- Population Healthy Nuclei (%) [2]: 46%
- Population Membrane Permeable-Phenotype (%) [2]: 9%
- Population Mitochondria Different-Phenotype (%) [2]: 0%
- Population Normal (%) [2]: 95%
- Population Pyknosed Nuclei (%) [2]: 34%
- Population Tubulin-Different-Phenotype (%) [2]: 48%
- Total Cell Count [2]: 121
- Population Apoptotic (%) [3]: 36%
- Population Fragmented Nuclei (%) [3]: 17%
- Population Healthy Nuclei (%) [3]: 63%
- Population Hoechst High Intensity Objects (%) [3]: 4%
- Population Membrane Permeable-Phenotype (%) [3]: 1%
- Population Mitochondria Different-Phenotype (%) [3]: 5%
- Population Mitotic Cells (%) [3]: 63%
- Population Normal (%) [3]: 95%
- Population Pyknosed Nuclei (%) [3]: 18%
- Population Tubulin-Different-Phenotype (%) [3]: 38%
- Total Cell Count [3]: 186
- Population Apoptotic (%) [4]: 45%
- Population Fragmented Nuclei (%) [4]: 20%
- Population Healthy Nuclei (%) [4]: 55%
- Population Hoechst High Intensity Objects (%) [4]: 1%
- Population Membrane Permeable-Phenotype (%) [4]: 6%
- Population Mitochondria Different-Phenotype (%) [4]: 4%
- Population Mitotic Cells (%) [4]: 54%
- Population Normal (%) [4]: 98%
- Population Pyknosed Nuclei (%) [4]: 24%
- Population Tubulin-Different-Phenotype (%) [4]: 56%
- Total Cell Count [4]: 138
- Population Apoptotic (%) [5]: 54%
- Population Fragmented Nuclei (%) [5]: 19%
- Population Healthy Nuclei (%) [5]: 72%
- Population Hoechst High Intensity Objects (%) [5]: 2%
- Population Membrane Permeable-Phenotype (%) [5]: 1%
- Population Mitochondria Different-Phenotype (%) [5]: 4%
- Population Mitotic Cells (%) [5]: 45%
- Population Normal (%) [5]: 97%
- Population Pyknosed Nuclei (%) [5]: 7%
- Population Tubulin-Different-Phenotype (%) [5]: 26%
- Total Cell Count [5]: 141
- Population Apoptotic (%) [6]: 15%
- Population Fragmented Nuclei (%) [6]: 23%
- Population Healthy Nuclei (%) [6]: 43%
- Population Hoechst High Intensity Objects (%) [6]: 3%
- Population Membrane Permeable-Phenotype (%) [6]: 5%
- Population Mitochondria Different-Phenotype (%) [6]: 5%
- Population Mitotic Cells (%) [6]: 84%
- Population Normal (%) [6]: 96%
- Population Pyknosed Nuclei (%) [6]: 32%
- Population Tubulin-Different-Phenotype (%) [6]: 54%
- Total Cell Count [6]: 126
- Population Apoptotic (%) [7]: 44%
- Population Fragmented Nuclei (%) [7]: 19%
- Population Healthy Nuclei (%) [7]: 64%
- Population Hoechst High Intensity Objects (%) [7]: 3%
- Population Membrane Permeable-Phenotype (%) [7]: 0%
- Population Mitochondria Different-Phenotype (%) [7]: 6%
- Population Mitotic Cells (%) [7]: 55%
- Population Normal (%) [7]: 96%
- Population Pyknosed Nuclei (%) [7]: 16%
- Population Tubulin-Different-Phenotype (%) [7]: 37%
- Total Cell Count [7]: 180
- Population Apoptotic (%) [8]: 53%
- Population Fragmented Nuclei (%) [8]: 25%
- Population Healthy Nuclei (%) [8]: 49%
- Population Hoechst High Intensity Objects (%) [8]: 5%
- Population Membrane Permeable-Phenotype (%) [8]: 1%
- Population Mitochondria Different-Phenotype (%) [8]: 7%
- Population Mitotic Cells (%) [8]: 46%
- Population Normal (%) [8]: 94%
- Population Pyknosed Nuclei (%) [8]: 25%
- Population Tubulin-Different-Phenotype (%) [8]: 60%
- Total Cell Count [8]: 134
- Population Apoptotic (%) [9]: 78%
- Population Fragmented Nuclei (%) [9]: 30%
- Population Healthy Nuclei (%) [9]: 59%
- Population Hoechst High Intensity Objects (%) [9]: 6%
- Population Membrane Permeable-Phenotype (%) [9]: 2%
- Population Mitochondria Different-Phenotype (%) [9]: 2%
- Population Mitotic Cells (%) [9]: 21%
- Population Normal (%) [9]: 93%
- Population Pyknosed Nuclei (%) [9]: 9%
- Population Tubulin-Different-Phenotype (%) [9]: 23%
- Total Cell Count [9]: 157
- Population Apoptotic (%) [10]: 34%
- Population Fragmented Nuclei (%) [10]: 32%
- Population Healthy Nuclei (%) [10]: 47%
- Population Hoechst High Intensity Objects (%) [10]: 2%
- Population Membrane Permeable-Phenotype (%) [10]: 14%
- Population Mitochondria Different-Phenotype (%) [10]: 6%
- Population Mitotic Cells (%) [10]: 65%
- Population Normal (%) [10]: 97%
- Population Pyknosed Nuclei (%) [10]: 20%
- Population Tubulin-Different-Phenotype (%) [10]: 68%
- Total Cell Count [10]: 132
- Population Apoptotic (%) [11]: 63%
- Population Fragmented Nuclei (%) [11]: 22%
- Population Healthy Nuclei (%) [11]: 66%
- Population Hoechst High Intensity Objects (%) [11]: 6%
- Population Membrane Permeable-Phenotype (%) [11]: 0%
- Population Mitochondria Different-Phenotype (%) [11]: 12%
- Population Mitotic Cells (%) [11]: 36%
- Population Normal (%) [11]: 93%
- Population Pyknosed Nuclei (%) [11]: 10%
- Population Tubulin-Different-Phenotype (%) [11]: 37%
- Total Cell Count [11]: 192
- Population Apoptotic (%) [12]: 62%
- Population Fragmented Nuclei (%) [12]: 30%
- Population Healthy Nuclei (%) [12]: 51%
- Population Hoechst High Intensity Objects (%) [12]: 1%
- Population Membrane Permeable-Phenotype (%) [12]: 5%
- Population Mitochondria Different-Phenotype (%) [12]: 14%
- Population Mitotic Cells (%) [12]: 37%
- Population Normal (%) [12]: 98%
- Population Pyknosed Nuclei (%) [12]: 18%
- Population Tubulin-Different-Phenotype (%) [12]: 64%
- Total Cell Count [12]: 135
